Our source for the Activity values is ChEMBL document CHEMBL1157639, “Identification of inhibitors of drug-resistant Candida albicans strains from a library of bicyclic peptidomimetic compounds” (2010).

Molecules are shown by their SMILES.

What all share (assay type): functional, Vagina
Experiment [1] concerns Candida albicans. The experiment can be described thus: Antifungal activity against pharmacoresistant Candida albicans AIDS68 infected in Wistar rat estrogen-dependent fungal vaginitis model assessed as fungal burden at 10 ug administered intravaginally 48 hrs after fungal infection measured on day 7 after infection. The procedure, abridged:
(§1)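 Oophorectomized female Wistar rats (80-100 g) got 0.5 mg estradiol benzoate s.c. Six days later they were inoculated intravaginally with >10⁷ YPD-grown yeast cells (28 °C, washed, hemocytometer-counted) in 0.1 mL saline. Treatment was given intravaginally at 1, 24 and 48 h post-challenge. Burden was counted by culturing 100 μL vaginal fluid on Sabouraud-chloramphenicol (50 μg/mL) agar, as CFU/mL ×1000, through day 28.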

For experiment [2], the system named is Candida albicans. Put plainly: Antifungal activity against pharmacoresistant Candida albicans AIDS68 infected in Wistar rat estrogen-dependent fungal vaginitis model assessed as fungal burden at 10 ug administered intravaginally 48 hrs after fungal infection measured on day 5 after infection. In short, it runs like this: as §1
The subject of experiment [3] is Candida albicans. Put plainly: Antifungal activity against pharmacoresistant Candida albicans AIDS68 infected in Wistar rat estrogen-dependent fungal vaginitis model assessed as fungal burden at 10 ug administered intravaginally 24 hrs after fungal infection measured on day 2 after infection. In short, it runs like this:
as §1

For experiment [4], the system named is Candida albicans. Put plainly: Antifungal activity against pharmacoresistant Candida albicans AIDS68 infected in Wistar rat estrogen-dependent fungal vaginitis model assessed as fungal burden at 10 ug administered intravaginally 1 hr after fungal infection measured on day 1 after infection. In short, it runs like this:
as §1

Experiment [5] concerns Candida albicans. The experiment can be described thus: Antifungal activity against pharmacoresistant Candida albicans AIDS68 infected in Wistar rat estrogen-dependent fungal vaginitis model assessed as fungal burden at 10 ug administered intravaginally 1 hr after fungal infection measured within 1 day of infection. In short, it runs like this: as §1
In experiment [6] the test system is Candida albicans. The experiment can be described thus: Antifungal activity against Candida albicans SA40 infected in Wistar rat estrogen-dependent fungal vaginitis model assessed as fungal burden at 10 ug administered intravaginally 48 hrs after fungal infection measured on day 28 after infection. The procedure, abridged:
as §1

In experiment [7] the test system is Candida albicans. Put plainly: Antifungal activity against Candida albicans SA40 infected in Wistar rat estrogen-dependent fungal vaginitis model assessed as fungal burden at 10 ug administered intravaginally 48 hrs after fungal infection measured on day 21 after infection. In short, it runs like this:
as §1

In experiment [8] the test system is Candida albicans. Put plainly: Antifungal activity against Candida albicans SA40 infected in Wistar rat estrogen-dependent fungal vaginitis model assessed as fungal burden at 10 ug administered intravaginally 48 hrs after fungal infection measured on day 14 after infection. The procedure, abridged:
as §1

The test system of experiment [9] is Candida albicans. The experiment can be described thus: Antifungal activity against Candida albicans SA40 infected in Wistar rat estrogen-dependent fungal vaginitis model assessed as fungal burden at 10 ug administered intravaginally 48 hrs after fungal infection measured on day 7 after infection. The procedure, abridged:
as §1

In experiment [10] the test system is Candida albicans. Put plainly: Antifungal activity against Candida albicans SA40 infected in Wistar rat estrogen-dependent fungal vaginitis model assessed as fungal burden at 10 ug administered intravaginally 48 hrs after fungal infection measured on day 5 after infection. The procedure, abridged:
as §1

The subject of experiment [11] is Candida albicans. The experiment can be described thus: Antifungal activity against Candida albicans SA40 infected in Wistar rat estrogen-dependent fungal vaginitis model assessed as fungal burden at 10 ug administered intravaginally 24 hrs after fungal infection measured on day 2 after infection. In short, it runs like this: as §1
Experiment [12] deals with Candida albicans. The experiment can be described thus: Antifungal activity against Candida albicans SA40 infected in Wistar rat estrogen-dependent fungal vaginitis model assessed as fungal burden at 10 ug administered intravaginally 1 hr after fungal infection measured on day 1 after infection. In short, it runs like this: as §1
For experiment [13], the system named is Candida albicans. Put plainly: Antifungal activity against Candida albicans SA40 infected in Wistar rat estrogen-dependent fungal vaginitis model assessed as fungal burden at 10 ug administered intravaginally 1 hr after fungal infection measured within 1 day of infection. The procedure, abridged:
as §1

Experiment [14] has as its system Candida albicans. Put plainly: Antifungal activity against pharmacoresistant Candida albicans AIDS68 infected in Wistar rat estrogen-dependent fungal vaginitis model assessed as fungal burden at 10 ug administered intravaginally 48 hrs after fungal infection measured on day 14 after infection. The procedure, abridged: as §1
The test system of experiment [15] is Candida albicans. Put plainly: Antifungal activity against pharmacoresistant Candida albicans AIDS68 infected in Wistar rat estrogen-dependent fungal vaginitis model assessed as fungal burden at 10 ug administered intravaginally 48 hrs after fungal infection measured on day 21 after infection. The procedure, abridged: as §1
The test system of experiment [16] is Candida albicans. Put plainly: Antifungal activity against pharmacoresistant Candida albicans AIDS68 infected in Wistar rat estrogen-dependent fungal vaginitis model assessed as fungal burden at 10 ug administered intravaginally 48 hrs after fungal infection measured on day 28 after infection. The procedure, abridged: as §1

As for `OC(Cn1cncn1)(Cn1cncn1)c1ccc(F)cc1F` [FLUCONAZOLE], the Activity in the experiment with Candida albicans [1] is given as 44 ×10³ CFU/ml; with Candida albicans [2], 61 ×10³ CFU/ml; in the experiment with Candida albicans [3] it was 93 ×10³ CFU/ml; in the experiment on Candida albicans [4], 100 ×10³ CFU/ml; in the experiment with Candida albicans [5], greater than 100 ×10³ CFU/ml; in the experiment on Candida albicans [6], 0 ×10³ CFU/ml. Moreover, the Activity in the experiment on Candida albicans [7] is 1.25 ×10³ CFU/ml; in the experiment on Candida albicans [8], 5 ×10³ CFU/ml; in the experiment with Candida albicans [9] it was 11.7 ×10³ CFU/ml; in the experiment on Candida albicans [10], 25.7 ×10³ CFU/ml; in the experiment on Candida albicans [11] it was 49.7 ×10³ CFU/ml; with Candida albicans [12], 53.5 ×10³ CFU/ml. The Activity in the experiment on Candida albicans [13] was 100 ×10³ CFU/ml; with Candida albicans [14], 18.7 ×10³ CFU/ml; in the experiment with Candida albicans [15], 11.7 ×10³ CFU/ml; with Candida albicans [16] it was 0 ×10³ CFU/ml.
